Experimental findings from the RNAGym collection of RNA variant scans (doi:10.1126/science.aae0568) are described below.

First the molecules themselves.
B1: tRNA (parent)
chain: GUUCCGUUGGCGUAAUGGUAACGCGUCUCCCUCCUAAGGAGAAGACUGCGGGUUCGAGUCCCGUACGGAACG

Fewer inactive variants are shown than the library holds. Bounds are passed on as bounds.

In this data set the parent is B1. Kind of data set: yeast fitness relative to wild type (ratio to wild type); higher = fitter; tRNA-Arg(CCU), competitive growth, 37 C, YPD. An outline of the steps:
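Start and end populations of a pooled competition were compared by 100-nucleotide paired-end sequencing of gene amplicons. The Saccharomyces cerevisiae strains carried tRNA-Arg(CCU) gene variants at the native genomic locus, synthesised with a 3% per-site mutation rate at 69 sites, and competed in YPD at 37°C for 24 hours in six parallel replicates. Darwinian fitness relative to wild type was based on the change in genotype frequencies. Genotypes required ≥ 100 starting reads, and estimates < 0.5 were set to 0.5.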
For the variant GUUCGGUUCGCGUAAUGGUAACGCGUCUCCCUCCUAAGGAGAAGACCGCGGGUUCGAGUCCCGUUCGGAACG, the yeast fitness is no more than 0.5. GUUCGGUUAGCGUAAUGGUAACGCCUUUCCCUCCUAAGGAGAAGACUGCGGGUUCAAGUCCCGUACGGAACG: the yeast fitness came to 0.6.

With GUUCGGUUGCCGUAAUGGUAACGCGUCUCCCUCCUAAGGAGAAGACUGCGGAUACGAGUGCCGUACGGAACG, the yeast fitness was determined as 0.629. In the case of GUUCGGUUGCCGUAAUGGUAACGCGUCUCCCUCCGAAGGAGAAGACUGCAGGUUUGAGUCCCGUACGGCACG it was 0.607. In the case of GUUCGGUUGGCGUAAUGGUAACGCGUCUCCCUCCUAAGGAGAAGACUGCGGGUUCGAGUCCCGUAAGGUACG it was 0.574; in that of GUUCGGUUGCCGUAAUGGUAACGCGUCUCCCUCCUAAGGAGAUGACUGCGGGUCCGAGUCCCGUACGGAACG, no more than 0.5; in that of GUUCGGUUGGCGUAAUGGUAACGCGUCUCCCUCCUAAGGAGAAGACUGCGGGUUCGAGUCCGGAACGGAACG, no more than 0.5. The same measure for GUUCGGUUGGCGUAAUGGUAACGCGUCUCCCUCCUAAGGAGAAGACUGAGGGUUCGAGUCCCAUACGGAACG: no more than 0.5.

Regarding GUUCGGUUGGCGUAAUGGUAACGCGUCUCCCUCCUAAGGAGAAGACUGAGGGUUCGAGUCCCGCACGGAACG, the yeast fitness turned out to be 0.621.

In the case of GUUCGGUUCGCGUAAUGGUUGCGGGUGUCCCUCCUAAGGAGAAGACUGCGGGUUCGAGUCCCGUACGAAACG, the yeast fitness is no more than 0.5. In the case of GUUCGGUUGGCAUAAUGGUAAAGCGCCUCCCUGCUAAGGAGAAGACUGCGGGUUCGAGUCCCGAACCGAACG it was no more than 0.5. The same measure for GUUCGGUUGGCAUAAUGGUAACGCGUCUCCCUCCUAAGGAGAAGACUGGGGGUUCGAGUCCCGUACGCAACG: no more than 0.5; for GUUCGGUUGGCCUAAUGGUAACGAGUCUCCCUGCUAAGGAGAAGACUGGGGGUUCGAGUCCCGUGCGGAACG: 0.573.

Regarding GUUCGGUUGGCGUAAUGGUAACGCGUCUCCCUCCUAAGGAGAAGACUGCGGGUUUGAGUCCCGUACGGAACG, the yeast fitness stood at 0.791. In the case of GUUCGGUUGGCGUAAUGGUAACGCGUCUCCCUCCUAAGGAGAAGACUGGGGGAUCGAGUCCCGUACGGAACG it was no more than 0.5; in that of GUUCGCUUGGCGUAAUGGUAACGCGUCUCCCUCCUAACGAGAAGACUGCGGGUUCGAUUCCCGUACGGAACG, 0.551.

Regarding GUUCGGUUCGCGUAAUGGUAACGCGUCUCCCUCCUAAGGCGAAGACUGCGGGUUCGAAUCCCGUACGGAACG, the yeast fitness is no more than 0.5. The same measure for GUUCGGUUAGCGUAAUGGUAACGCGUGUCCCUCCUAAGGAGAAGACUGCGGGUUCGAGUCCCGUACGGAACG: 0.544; for GUUCGAUUGGCGUAAUGGUAACGCGUCUUCGUGCUAAAGAGAAGACUGCGGGUUCGAGGCCCGUACGGAACG: no more than 0.5. On to GUUCGGUUGGCGUAAUGGUAACGCGUCUCCCUCCUAAGGAGAAGACUGAGGGUUCGAGUCCCGUACGGAACG, for which the yeast fitness came to 0.624. The same measure for GUUCGGUUGGCGUAAUGGUAACGCGUCUCCCUCCUAAGGAGAAGACUGGGGGUUCGAGUCCCGUACGGAACG: 0.84; for GUUCGGUUCGCGUAAUGGUUGCGGGUGUCCCUCCUAAGGAGAAGACUGCGGGUUCGAGUCCCGUACGGAACG: 0.577. The same measure for GUUCGGUUGGCAUAAUGGUAACGCGUCACCCUCCUAAGGAGAAGACUGCGGGUUCGAGUCCCGUGCGGAACG: 0.703; for GUUCGGUUGGCGUAAUGGUAACGCGUCUCCCUCCUAAGGAGAAGACUGCGGGUUCGAGUCUCGGACGGAACG: 0.87. The same measure for GUUCGGUUCGCGUAAUGGUAACGCGUCUCCCUCCUAAGGAGAGGACUGCGGGUUCGAGUCCCGUACGGGACG: no more than 0.5; for GUUCGCUUGGCGUAGUGGUAACGCGUCUCCCUCCUAAGGAGAAGACUGCGGGUUCGAGUCCUGUCCGGAACG: 0.6; for GUUCGGUUGGCCUAAUGAUAACGUGUCUUCCUCCUGAGGAGAAGACUGCGGGUUCGAGUCCCGUACGGCACG: no more than 0.5. On to GUUCGGUUGGCGUAAUGGUAACGCGUCUCCCUCCUAAGGAGAAGACUGCGGGUUCGAGUCCUGUACGGAACG, for which the yeast fitness worked out at 0.79. In the case of GUUCGGUUGGCGUAAUGGUAACGCGUCUCCCUCCUAAGGAGAAGACUGCGGGUUCGAGUCCAGUACGGAACG it was 0.697; in that of GUUCGGUUGGCGUAAUGGUAACGCGUCUCCCUCCUAAGGAGAAGACUGCGGGUUUGAGUCCCGUACGGUACG, no more than 0.5. In the case of GUUCGGUUGGCGUAAUGGUAACGCGUCUCCCUCCUAAGGAGAAGACUGCGGGUUCGAGUCGCGUACGGGACG, the yeast fitness is no more than 0.5. The same measure for GUUCGGUUCGCGUAAUGGUAACGCGUCUCCCUCCUAAGGAGAAGACUGCGGGUUCGACUCCCGUACGGAACG: no more than 0.5. Regarding GUUCGGUUGGCGUAAUGGUAACGCGUCUCCCUCCUAAGGAGAAGACUGCGGGUUGGAGUCCCGUCCGGAACG, the yeast fitness was determined as 0.531. The same measure for GUUCGCUUGGCGUAAUGGUAACGCGUCUCCCUCCUAAGGAGAAGACUACGGGUUCGAGUCCCGUACGGAACG: 1.06; for GUUCGGUUCGCGCAAUGGUAGCGCGUCUCCCUCCUAAGGAGAAGACUGCGGGUUCGAGUCCCGUACGGAACG: no more than 0.5. Consider GUUCGGUUGACGUAAUGGUAACGCGUCUCCCUCCUAAGGAGAAGACUGCGGGUUCGAGUCCCGUACGGAACG, for which the yeast fitness was 0.804. In the case of GUUCGGUUGCCGUAAUGGUAACGCGUCUACCUCCUAAGGAGAAGACUGCGGGUUCGAGUCCCGUACGGAACG it was no more than 0.5. The same measure for GUUCGGUUGGCGUAAUGGUAACGCGUCUCCCUCCUAAGGAGAAGACUGCGGGUUCGAGUCACCUACGGAACG: no more than 0.5; for GUUCGAUUGGCGUAAUGGUAACGCGUCUCCCUCCUAAGGAGAAGACUGCGGGUUCGAGUCCCGUACGGAACG: 0.659; for GUUCGGUUGGCGUAAUGGUAACGCGUCUCCCUCCUAAGGAGAAGACUGCGGGUUCGAGUCGCGUCCGGAACG: no more than 0.5. Take GUUCGGUUGGCGUAAUGGUAACGCGUCUCCCUCCUAAGGAGAAGACUGCGGGUUCGAGUCCGGUUCGGAACG: the yeast fitness is no more than 0.5. With GUUCGAUUGGCGUAGUGGUAACGCGUCUCCCUCCUAAGGAGAAGACUGCGGGUUCGAGUCCCGUACGGAACG, the yeast fitness is no more than 0.5. The same measure for GUUCGGUUGGCGUAAUGGUAACGCGUCUCCCUCCUAAGGAGAAGACUGGGAGUUCGAGUCCCGUACGGAACG: no more than 0.5; for GUUCGGUUGGCGUAAUAGUCACGCGUCUCCCUCCUAAGGAGAAGACUGGGGGUUCGAGUCCCGUACGGAACG: 0.551. With GUUCGGUUCGCGUAAUGGUAACGCGUCUCCCUCCUAAGGAGGAGACUGCGGGUUCGAGUCCCGUACGGAACG, the yeast fitness is no more than 0.5. The same measure for GUUCGGUUGGCGUAAUGGUAACGCGUCUCCCUCCUAAGGAGAAGACUGCGGGUUCGAGUCAUGUUCGGCACG: no more than 0.5; for GUUCGGUUGGCGUAAUGGUAACGCGUCUCCCUCCUAAGGAGAAGACUGCGGGUUCGAGUCCCGUAGGGAACG: 0.781. The same measure for GUUCGGUUCGCGUAAUGGUAACGCGUCUCCCUCCUAAGGAGAAGACUGCGGGUUCGAGUCCCGUACAGAACG: no more than 0.5; for GUUCGGUUGGCCUAAUGGUAACGCGUCUCCCUCCUAAGGAGAAGACUGUGGGUUCGAGUCCCGUCCGGAACG: 0.726.

As for GUUCGAUUGGCGUAAUGGUAACGCGUCUCGCUCCUAAGGAGAAGACUGCGGGUUCGAGUCCCGUACGGAACG, the yeast fitness is no more than 0.5. GUUCGGUUGAGGUAAGGGUAACGCGUCUCCCUGCUAAGGAGAAGACUGCGGGUUCGAGUCCCGUAUGGAACG: the yeast fitness was no more than 0.5. In the case of GUUCGGUUGGCGUAAUGGUAACGCGUCUCCCUCCUAAGGAGAAGAUUGCGGGAUCGAGUCCCGUACGGAACG it was 0.529; in that of GUUCGCUUGGCGUAAUGGUAACGCGUCUCCCUCUUAACGAGAAGACUGCGGGUUCGAGUCCCGUACGGAACG, 0.749; in that of GUUCGGUUCGCGUAAUGGUAACGCGUCUCCCUCCUAAGGAGAAGACUGCGGGUUCGAGUCCCGUUCGGAACG, 0.555. The same measure for GUUCGGUUGGCGUAAUGGUAACGCGUCUCCCUCCUAAGGAGAAGACUGCGGGUUCGAGUCCCGUAAGGGCCG: no more than 0.5; for GUUCGGUUGGCGUAAUGGUAACGCGUCUCCCUCCUAAGGAGAAGACUGCGGGUUCGAGUCUCGUACGGUACG: 0.775; for GUUCGGUUGGCGUAAUGGUAACGCGUCUCCCUCCUAAGGAGAAGACUGCGGGUUCGAGUCUCGUACGGCACG: no more than 0.5. The same measure for GUUCGGUUCGCGUAAUGGUAACGCGUCUCCCUCCUAAGGAGAGGACUGCGGGUUCGAGUCCCGUACGGAACG: 0.667; for GUUCGAUUGGCGUAAUGGUAACGCGUCUGCCUCCUAAGGAGAAGACUGCGGGUUCGAGUCCCGUACGGAACG: 0.533.

As to GUUCGGUUGGCCUAAUGGUAACGCGUCUCCCUCCUAAGGAGAAGCUUGCGGGUUUGAGUCCUGUACGGAACG, the yeast fitness was no more than 0.5.

As to GUUCGGUUGACGUAAUGGUAACGCGUCUCCCUCCUACGGAGAAGACUGCGGGUUCAAGUCCCGUACGGAACG, the yeast fitness was 0.567.

For the variant GUUCGAUUGGCGUAAUGGUAACGCGUCUUCCUGCUAAAGAGAAGACUGCGGGUUCGAGGCCCGUACGGAACG, the yeast fitness came out at 0.562. The same measure for GUUCGGUUGGCGUAAUGGUAACGCGUCUCCCUCCUAAGGAGAAGACUGCGGGUUAGAGUCCUGUACGGAACG: 0.546; for GUUCGGUUGGCGUAAUAGUCACGCGUCUCCCUCCUAAGGAGAAGACUGCGGGUUCGAGUCCCGUACGGAACG: no more than 0.5; for GUUCGGUUGACGUAAUGGUAACGCGUCUCCCUCCUAAGGAGGAGACUGCGGGUUUGAGUCCCGUACGGACCG: no more than 0.5.

Take GUUCGGUUGGCAUAAUGGUAACGCGUCUCCCUCCUAAGGAGAAGACUGCGGGUUCGAGUCCCGUACGGAACG: the yeast fitness amounted to 0.932. In the case of GUUCGGUUGGCCUAAUGGUAACGCGUCUCCCUCCUAAGGAGAAGACUGUGGGUUCGAGUCCCGUACGGAACG, the yeast fitness was determined as 0.584. For the variant GUUCGGUUCGCGUAAUGGUAACGCGUCUCCCUCCUAAGGUGAAGACUGCGGGUUCGAGUCCCGUAGGGAACG, the yeast fitness is no more than 0.5.

As for GUUCGGUUGCCGGAAUGGUAACGCGUCUCCCUCCUACGGAGAAGACUGCGGGUUCAAGUCCCGUUCGGAACG, the yeast fitness amounted to 0.64. The same measure for GUUCGAUUGGCGUAAUGGUAACGCGUCUCCCUCCUAAGGAGAAGACUGCCGGUUCGAGUCCCGUACGGAACG: 0.608; for GUUCGGUUCGCGUAAUGGUAACGCGUCUCCCUCCUGAGGAGAAGAUUGCGGGUUCGAGUCCCGUACGGAACG: no more than 0.5; for GUUCGGUUGACGUAAUGGUAACGCGUCUCCCUUCUAAGGAGAAGACUGCGGGUUCGAGUCCCGUCCGCAACG: 0.55. The same measure for GUUCGAUUGGCGUAAUGGUAACGCGCCUCCCUCCUAAGGAGAAGACUGCGGAUUCGAGUCCCGUACGGAACG: 0.619; for GUUCGGUUGACGUAAUGGUAAUGCGUCUCCCUCCUACGGAGAAGACUGCGGGUUCAAGUCCCGUACGGAACG: no more than 0.5; for GUUCGCUUGGCGUAAUGGUAACGCGUCUCCCUCCUAAGGAGAAGACUGAGGGUUCGAGUCCCGUACGGAACG: no more than 0.5.
